Read-outs that look alike come from different tables or passages of the source. Where a SMILES comes first, the peptide text is derived from it. The star is where a group is joined. Cbz = O=C(OCc1ccccc1)*
How the values were obtained:
DB cells [1] = assay: DB cell proliferation analysis; type: cell-based, human; conditions: for Reduction of cell growth compared to DMSO: 0.5 μM, 12 days
Procedure, shortened: (§1)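 DB cells in RPMI 1640 with 10% FBS (37 °C, 5% CO₂), seeded at 100K cells/mL in 12-well plates. Dosed with 0.01–10 μM or 0.5 μM test compound, or DMSO. Every 3 days, media exchanged, cells split back to seeding density and re-dosed, for up to 12 days. Trypan blue automated counts gave cells/mL and % viability. % proliferation relative to DMSO at each time point; EC50 from four-parameter log(inhibitor) fit.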

H3K27me3 = H3K27me3 levels by western blot in DB cells; type: cell-based, human; conditions: 3 μM for 96 hr
Procedure, shortened: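 H3K27me3 by western blot: DB cells seeded at 50,000 cells/well and treated with 3 μM test compound or DMSO for 96 hr. PBS-washed cells lysed in Cytobuster with protease inhibitors and benzonase. Samples boiled with reducing Laemmli buffer, separated on 4–15% gels, transferred to PVDF. Densitometry normalized to GAPDH and expressed relative to DMSO.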

[2] = molecular target: PRC2 components EED and EZH2^WT/EZH2^Y641N (Homo sapiens, UniProt O75530+P40337); assay: Degradation of PRC2 components by western blot in DB cells; type: cell-based; conditions: for Degradation of EED and EZH2^WT/EZH2^Y641N at 96 hr: DB cells, 3 μM for 96 hr
tumor growth = conditions: once daily intraperitoneal administration, 150 mg/kg; cited from earlier work
[3] = test system: triple negative breast cancer (TNBC) cells; conditions: cited from earlier work
EZH2^WT/EZH2^Y641N [4] = conditions: read-out: EZH2^WT/EZH2^Y641N DC50; DB cells; cited from earlier work
[5] = molecular target: biotinylated EED and His-VHL (Homo sapiens, UniProt O75530+P40337); assay: TR-FRET ternary complex formation assay; type: binding; conditions: EED-biotin and His-VHL, dose response up to 10 μM
Procedure, shortened: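 Ternary complex TR-FRET: biotinylated EED (residues 1–441, 160 nM) and His-VHL (residues 1–154, 320 nM) with Eu-streptavidin (2 nM) and ULight anti-6xHis (100 nM). Buffer: 20 mM Tris pH 7.5, 150 mM NaCl, Tween 20, 2 mM DTT, 1% DMSO. 10-point three-fold series from 10 μM; 4 h in dark. Read 665/615 ratio (320 nm excitation), minus no-compound wells. Technical triplicates; two independent experiments, standard error.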

[6] = Solubility observed in ternary complex assay; type: physicochemical; conditions: above 10 μM in ternary complex assay
SUZ12 = SUZ12 degradation by western blot in DB cells; type: cell-based, human; conditions: % degradation at 3 μM after 24 hr
Procedure, shortened: (§2)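 DB cells seeded at 800,000 cells/well and dosed from DMSO stock for 24 hr; dose–response 0.01–3 μM. Cells washed with PBS and lysed in Cytobuster with protease inhibitors and benzonase. Normalized lysate boiled with reducing Laemmli buffer, run on 4–15% gels, blotted to PVDF, detected by fluorescence or ECL. Band densitometry normalized to GAPDH, then to DMSO, gave % degradation; EED quantified from lower ~55 kDa band. DC50 from three-parameter fit; Dmax = % degradation at 3 μM, 24 hr.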

His-tagged EED = His-tagged EED (Homo sapiens, UniProt O75530); assay: EED binding TR-FRET assay; conditions: result in words
Procedure, shortened: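 EED binding by TR-FRET displacement of a biotinylated EED ligand (15 nM). Mix held EED-6xHis (15 nM), ULight anti-6xHis antibody (10 nM) and Eu-W1024 streptavidin (2 nM). Test compounds run as 10-point dose–response, top final concentration 10 μM. IC50 from three biological replicates ± standard deviation.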

EED = EED (Homo sapiens, UniProt O75530); assay: EED degradation by western blot in DB cells; type: cell-based
Procedure, shortened: as §2

DB cells [7] = assay: DB cell viability; type: cell-based, human; conditions: 12 days, top concentrations tested (5 – 10 μM)
Procedure, shortened: as §1

EZH2^WT/EZH2^Y641N [8] = assay: EZH2 degradation by western blot in DB cells; type: cell-based, human; conditions: % degradation at 3 μM after 24 hr
Procedure, shortened: as §2

Caco-2 = Caco-2 permeability assay; type: in vitro ADME

Chain of biotinylated EED and His-VHL (O75530 whole entry, the tested form may be a part): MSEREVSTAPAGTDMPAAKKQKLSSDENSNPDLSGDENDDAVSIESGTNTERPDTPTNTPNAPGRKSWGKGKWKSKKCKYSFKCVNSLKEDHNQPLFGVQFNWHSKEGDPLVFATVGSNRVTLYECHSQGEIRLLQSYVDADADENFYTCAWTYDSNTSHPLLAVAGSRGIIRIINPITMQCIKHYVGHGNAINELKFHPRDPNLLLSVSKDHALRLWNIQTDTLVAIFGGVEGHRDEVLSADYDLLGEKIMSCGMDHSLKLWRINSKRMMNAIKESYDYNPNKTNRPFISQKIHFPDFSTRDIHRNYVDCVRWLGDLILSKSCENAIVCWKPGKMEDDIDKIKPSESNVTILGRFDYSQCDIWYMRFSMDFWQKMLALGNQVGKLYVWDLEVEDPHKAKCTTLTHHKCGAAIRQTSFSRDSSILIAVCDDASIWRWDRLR
Chain of biotinylated EED and His-VHL (P40337 1-154): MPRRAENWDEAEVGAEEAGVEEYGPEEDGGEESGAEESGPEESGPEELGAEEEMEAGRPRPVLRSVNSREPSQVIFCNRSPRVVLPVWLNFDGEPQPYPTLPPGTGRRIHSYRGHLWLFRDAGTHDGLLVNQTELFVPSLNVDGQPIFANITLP
Chain of EED (O75530 whole entry): as the sequence (O75530 whole entry, the tested form may be a part) above
Chain of His-tagged EED (O75530 whole entry): as the sequence (O75530 whole entry, the tested form may be a part) above

## CS(=O)(=O)c1ccc(-c2cnc(NCc3ccco3)n3cnnc23)cc1 [EED226]
DB cells [1]
  Reduction of cell growth compared to DMSO: 24%
H3K27me3
  Decrease in H3K27me3 levels: 63%

## CC(C)C[C@@H](C=O)NC(=O)[C@H](CC(C)C)NC(=O)[C@H](CC(C)C)NC(=O)OCc1ccccc1 [MG132] (Cbz-Leu-Leu-Leu-aldehyde)
[2]; added prior to UNC7700 cell treatment
  Effect of proteasome inhibitor pretreatment on UNC7700 mediated PRC2 degradation: blocks PRC2 degradation

## Cc1cc(C)c(CNC(=O)c2cc(-c3ccc(N4CCN(CCNC(=O)CC56CC7CC(CC(C7)C5)C6)CC4)nc3)cc3c2cnn3C(C)C)c(=O)[nH]1 [MS1943]
Tumor growth
  Tumor growth in vivo: suppresses tumor growth in vivo
[3]
  Anti-proliferative effect in TNBC cells: anti-proliferative

## CCCc1cc(C)[nH]c(=O)c1CNC(=O)c1cc(-c2ccc(N3CCN(C(C)C)CC3)nc2)cc2c1cnn2C(C)C [UNC1999]
DB cells [1]
  Reduction of cell growth compared to DMSO: 28%
H3K27me3
  Decrease in H3K27me3 levels: 76%

## Cc1ncsc1-c1ccc(CNC(=O)[C@@H]2C[C@@H](O)CN2C(=O)[C@@H](NC(=O)CCCNC(=O)c2ccc(-c3cnc(NCc4ccco4)n4cnnc34)cc2)C(C)(C)C)cc1 [UNC6852]
EZH2^WT/EZH2^Y641N [4]
  DC50: 670 ± 240 nM
DB cells [1]
  Reduction of cell growth compared to DMSO: 8%
[5]
  PROTAC concentration at maximum peak height of ternary complex TR-FRET signal: around 1 μM
  Ternary complex TR-FRET signal, in words: signs of a bell-shaped curve
[2]
  Degradation of EED and EZH2^WT/EZH2^Y641N at 96 hr: substantial degradation of EED and EZH2^WT/EZH2^Y641N
H3K27me3
  Decrease in H3K27me3 levels, in words: only a small decrease in H3K27me3 levels
[6]
  Solubility: poor solubility observed above this concentration

## Cc1ncsc1-c1ccc(CNC(=O)[C@H]2C[C@@H](O)CN2C(=O)[C@@H](NC(=O)CCCNC(=O)c2ccc(-c3cnc(NCc4ccco4)n4cnnc34)cc2)C(C)(C)C)cc1 [UNC7043]
[5]
  Ternary complex TR-FRET signal, in words: do not show any increase in FRET signal

## Cc1ncsc1-c1ccc(CNC(=O)[C@@H]2C[C@@H](O)CN2C(=O)[C@@H](NC(=O)C2CC(NC(=O)c3ccc(-c4cnc(NCc5ccco5)n5cnnc45)cc3)C2)C(C)(C)C)cc1 (stereo partly drawn) [UNC7700]
SUZ12
  SUZ12 Dmax: 44%
His-tagged EED
  EED binding (TR-FRET IC50): equally potent binders of EED
EED; % degradation at 3 μM after 24 hr
  EED Dmax: 84%
EED; read-out: EED DC50, 24 hr, dose response 0.01–3 μM, western blot
  DC50: 111 nM
DB cells [7]
  Loss in cell viability: ~30%
DB cells [1]
  Reduction of cell growth compared to DMSO: 46%
DB cells [1]; read-out: Proliferation EC50 after 9 days, 0.01 – 10 μM, 9 days
  EC50: 2600 ± 1900 nM
DB cells [1]; read-out: Proliferation EC50 after 12 days, 0.01 – 10 μM, 12 days
  EC50: 790 ± 530 nM
[5]
  PROTAC concentration at maximum peak height of ternary complex TR-FRET signal: around 1 μM
  Ternary complex TR-FRET signal, in words: much weaker compared to UNC6852
[2]
  Degradation of EED and EZH2^WT/EZH2^Y641N at 96 hr: complete degradation of EED and EZH2^WT/EZH2^Y641N
EZH2^WT/EZH2^Y641N [8]
  EZH2^WT/EZH2^Y641N Dmax: 86%
H3K27me3
  Decrease in H3K27me3 levels: 85%
Caco-2
  Caco-2 permeability: below the limit of detection of the assay
Caco-2; from the donor compartment, cell lysate, and assay well
  Percent recovery in Caco-2 assay: 79–106%
